Laboratory results published in ChEMBL document CHEMBL5252663, “Evaluation of 1,3,4-Thiadiazole Carbonic Anhydrase Inhibitors for Gut Decolonization of Vancomycin-Resistant Enterococci” (ACS Med Chem Lett, 2023).
Values after ≈ are worked out from the molar mass of the structure shown. Active and inactive are the calls of the source. The calls are words filed in the database; no cut-off is given here.

Tests used:
Enterococcus faecium [1] = test: Antibacterial activity against vancomycin-resistant Enterococcus faecium HM-952 infected in C57BL/6 mouse assessed as log reduction in bacterial colony forming unit in feces at 20 mg/kg,po qd measured after 5 days of administration; format: functional; settings: time 5 day
Summary of the method: (§1)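 C57BL/6 mice given ampicillin in drinking water (0.5 g/L) for 7 days, then gavaged orally with 5.39 × 10^8 CFU/mL E. faecium HM-952. Colonization was allowed for 7 days. Randomized groups (n = 7) got 20 mg/kg by oral gavage once daily for 8 days. Vehicle was dimethylacetamide:20% propylene glycol:40% PEG 400:30% PBS. Fecal CFU was counted on days 0, 3, 5 and 7, and ileal and cecal CFU at day 9 after euthanasia. Comparison was against vehicle.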

[2] = Distribution coefficient between 1-Octanol and PBS buffer, logD of the compound at pH 7.4 incubated for 140 mins by HPLC anlaysis; format: physicochemical; settings: 1-octanol/PBS buffer
Enterococcus faecium [3] = test: Antibacterial activity against vancomycin-resistant Enterococcus faecium HM-952 infected in C57BL/6 mouse assessed as log reduction in bacterial colony forming unit in cecum at 20 mg/kg,po qd measured after 9 days of administration; format: functional; settings: time 9 day; summary of the method: as §1
Enterococcus faecium [4] = test: Antibacterial activity against vancomycin-resistant Enterococcus faecium HM-952 infected in C57BL/6 mouse assessed as log reduction in bacterial colony forming unit in ileum at 20 mg/kg,po qd measured after 9 days of administration; format: functional; settings: time 9 day; summary of the method: as §1
Enterococcus faecium [5] = test: Antibacterial activity against vancomycin-resistant Enterococcus faecium HM-952 infected in C57BL/6 mouse assessed as reduction in bacterial burden in feces at 20 mg/kg,po qd measured after 3 days of administration; format: functional; design: scale not given: the % may be the effect or the level left; summary of the method: as §1
[6] = Efflux ratio of apparent permeability across basolateral to apical over apical to basolateral side in human Caco2 cells; format: ADME, cell-based; settings: Caco-2
Summary of the method: (§2)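 Caco-2 monolayer transport measured in both directions, apical→basolateral and basolateral→apical, and reported as apparent permeability (×10–6 cm/s). Efflux ratio is calculated as Papp B→A divided by Papp A→B.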

Enterococcus faecium [7] = test: Antibacterial activity against vancomycin-resistant Enterococcus faecium HM-952 infected in C57BL/6 mouse assessed as log reduction in bacterial colony forming unit in feces at 20 mg/kg,po qd measured after 3 days of administration; format: functional; settings: time 3 day; summary of the method: as §1
Enterococcus faecium [8] = test: Antibacterial activity against vancomycin-resistant Enterococcus faecium HM-952 infected in C57BL/6 mouse assessed as reduction in bacterial burden in feces at 20 mg/kg,po qd measured after 5 days of administration; format: functional; design: scale not given: the % may be the effect or the level left; summary of the method: as §1
[9] = Distribution coefficient between 1-Octanol and PBS buffer, logD of the compound at pH 6.5 incubated for 140 mins by HPLC anlaysis; format: physicochemical; settings: 1-octanol/PBS buffer
[10] = Permeability across apical to basolateral side in human Caco-2 cells assessed as drug recovery; format: ADME, cell-based; settings: read-out: Drug recovery
Enterococcus faecium [11] = test: Antibacterial activity against Enterococcus faecium HM-952 assessed as inhibition of bacterial growth incubated for 18 to 20 hrs by broth microdilution assay; format: functional; settings: time 18-20 hrs
Enterococcus faecium [12] = test: Antibacterial activity against vancomycin-resistant Enterococcus faecium HM-952 infected in C57BL/6 mouse assessed as reduction in bacterial burden in feces at 20 mg/kg,po qd measured after 7 days of administration; format: functional; design: scale not given: the % may be the effect or the level left; settings: time 7 day; summary of the method: as §1
[13] = Aqueous solubility of the compound in PBS buffer at pH 7.4 by HPLC analysis; format: physicochemical
Summary of the method: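 Solubility is measured in phosphate-buffered saline at pH 7.4 and quantified against a calibration curve whose highest point is 200 μM, so the upper reportable value is >200 μM.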

Enterococcus faecium [14] = test: Antibacterial activity against vancomycin-resistant Enterococcus faecium HM-952 infected in C57BL/6 mouse assessed as reduction in bacterial burden in ileum at 20 mg/kg,po qd measured after 9 days of administration; format: functional; design: scale not given: the % may be the effect or the level left; settings: time 9 day; summary of the method: as §1
Enterococcus faecium [15] = test: Antibacterial activity against vancomycin-resistant Enterococcus faecium HM-952 infected in C57BL/6 mouse assessed as reduction in bacterial burden in cecum at 20 mg/kg,po qd measured after 9 days of administration; format: functional; design: scale not given: the % may be the effect or the level left; settings: time 9 day; summary of the method: as §1
Enterococcus faecium [16] = test: Antibacterial activity against vancomycin-resistant Enterococcus faecium HM-952 infected in C57BL/6 mouse assessed as log reduction in bacterial colony forming unit in feces at 20 mg/kg,po qd measured after 7 days of administration; format: functional; settings: time 7 day; summary of the method: as §1
[17] = Apparent permeability across apical to basolateral side in human Caco2 cells; format: ADME, cell-based; settings: Caco-2; summary of the method: as §2
[18] = Apparent permeability across basolateral to apical side in human Caco2 cells; format: ADME, cell-based; settings: Caco-2; summary of the method: as §2

SMILES: NS(=O)(=O)c1nnc(NC(=O)CCC2CCCCC2)s1
- Activity (Enterococcus faecium [1]): 1.13 log10CFU
- logD at 2.333 h [2]: 2.26
- Activity (Enterococcus faecium [3]): 1.57 log10CFU
- Activity (Enterococcus faecium [4]): 1.13 log10CFU
- Activity (Enterococcus faecium [5]; time 3 day): 90%
- efflux ratio [6]: 2.17
- Activity (Enterococcus faecium [7]): 1 log10CFU
- Activity (Enterococcus faecium [8]; time 5 day): 92.6%
- logD at 2.333 h [9]: 2.47
- recovery [10]: 35%
- MIC (Enterococcus faecium [11]): 0.03 mg/L (≈ 0.0942 µM)
- Activity (Enterococcus faecium [12]): 99.3%
- solubility [13]: 33 µM (≈ 10.5 µg/mL)
- Activity (Enterococcus faecium [14]): 94.1%
- Activity (Enterococcus faecium [15]): 97.3%
- Activity (Enterococcus faecium [16]): 2.16 log10CFU

SMILES: CC(=O)NC[C@H]1CN(c2ccc(N3CCOCC3)c(F)c2)C(=O)O1 [LINEZOLID]
- Activity (Enterococcus faecium [1]): 0.87 log10CFU
- Activity (Enterococcus faecium [5]; time 3.0 day): Active
- Activity (Enterococcus faecium [8]; time 5 day): 86.5%
- MIC (Enterococcus faecium [11]): 1 mg/L (≈ 2.96 µM)
- Activity (Enterococcus faecium [12]): 91.5%
- Activity (Enterococcus faecium [16]): 1.07 log10CFU

SMILES: NS(=O)(=O)c1nnc(NC(=O)CN2CCOCC2)s1
- Activity (Enterococcus faecium [1]): 1.13 log10CFU
- logD at 2.333 h [2]: -1.38
- Activity (Enterococcus faecium [3]): 1.92 log10CFU
- Activity (Enterococcus faecium [4]): 1.62 log10CFU
- Activity (Enterococcus faecium [5]; time 3 day): 90%
- Activity (Enterococcus faecium [7]): 1 log10CFU
- Activity (Enterococcus faecium [8]; time 5 day): 92.6%
- logD at 2.333 h [9]: -0.97
- MIC (Enterococcus faecium [11]): 1 mg/L (≈ 3.25 µM)
- Activity (Enterococcus faecium [12]): 99.3%
- solubility [13]: 127 µM (≈ 39 µg/mL)
- Activity (Enterococcus faecium [14]): 97.6%
- Activity (Enterococcus faecium [15]): 98.8%
- Activity (Enterococcus faecium [16]): 2.16 log10CFU

SMILES: CC(C)(C)CC(=O)Nc1nnc(S(N)(=O)=O)s1
- Activity (Enterococcus faecium [1]): 1.13 log10CFU
- logD at 2.333 h [2]: 1.36
- Activity (Enterococcus faecium [3]): 2.36 log10CFU
- Activity (Enterococcus faecium [4]): 1.98 log10CFU
- Activity (Enterococcus faecium [5]; time 3 day): 90%
- efflux ratio [6]: 2.22
- Activity (Enterococcus faecium [7]): 1 log10CFU
- Activity (Enterococcus faecium [8]; time 5 day): 92.6%
- logD at 2.333 h [9]: 1.55
- Papp A→B [17]: 37 nm/s
- Papp B→A [18]: 82 nm/s
- recovery [10]: 80%
- MIC (Enterococcus faecium [11]): 0.03 mg/L (≈ 0.108 µM)
- Activity (Enterococcus faecium [12]): 99.3%
- solubility [13]: > 200 µM
- Activity (Enterococcus faecium [14]): 98.9%
- Activity (Enterococcus faecium [15]): 99.6%
- Activity (Enterococcus faecium [16]): 2.16 log10CFU

SMILES: CC(=O)Nc1nnc(S(N)(=O)=O)s1 [ACETAZOLAMIDE]
- Activity (Enterococcus faecium [3]): 2.59 log10CFU
- Activity (Enterococcus faecium [4]): 2.59 log10CFU
- Activity (Enterococcus faecium [5]; time 3 day): 90%
- Activity (Enterococcus faecium [7]): 1 log10CFU
- Activity (Enterococcus faecium [8]; time 5.0 day): Active
- MIC (Enterococcus faecium [11]): 1 mg/L (≈ 4.5 µM)
- Activity (Enterococcus faecium [12]): 99.3%
- Activity (Enterococcus faecium [14]): 99.7%
- Activity (Enterococcus faecium [15]): 99.7%
- Activity (Enterococcus faecium [16]): 2.16 log10CFU
